Reference: ChEMBL document CHEMBL1124663, “Design, synthesis, antineoplastic activity, and chemical properties of bis(carbamate) derivatives of 4,5-bis(hydroxymethyl)imidazole” (J Med Chem, 1989)

Columns and labels:
[1] = tested on: Mus musculus; experiment: The toxicity day was evaluated on […] for MX-1 tumor cells of test animals dosed with 200 mg/kg of compound; 1/6; assay type: functional
Procedure, shortened: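 Human MX-1 mammary xenograft, a 1 mm3 (0.5 mg) tumor fragment implanted under the renal capsule of NCR-nu mice on day 0. Drug given ip as a fresh saline suspension on days 1, 5 and 9. Tumor size is assessed on day 11. A negative % T/C is percent shrinkage relative to the initial implant. Survivors in the toxicity group are […].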

[2] = tested on: Mus musculus; experiment: The percent of the median survival time of test mice compared to control mice, administered with 50 mg/kg compound on day 5 for L1210 tumor cells; assay type: functional
Procedure, shortened: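 L1210 leukemia, 10^5 cells implanted ip on day 0. Drug given ip daily on days 1-5 as a saline suspension freshly prepared before each injection. Read-out is median survival of treated versus control mice (% T/C), and log cell kill is derived from it.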

[3] = tested on: Mus musculus; experiment: The percent of the median survival time of test mice compared to control mice, administered with 50 mg/kg compound on day 14 for M5076 minus 1 tumor cells; assay type: functional
Procedure, shortened: (§1)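 M5076 sarcoma, 10^6 cells ip on day 0 in B6C3F1 mice. Drug given ip as a fresh saline suspension every fourth day (days 1, 5, 9, 13). % T/C is median survival of treated versus control mice, counting long-term survivors. Cures are 60-day survivors. Log cell kill is derived from this.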

[4] = tested on: Mus musculus; experiment: The percent of the median survival time of test mice compared to control mice, administered with 25 mg/kg compound on day 14 for M5076 minus 1 tumor cells; assay type: functional; procedure, shortened: as §1
[5] = tested on: Mus musculus; experiment: Toxicity day evaluation was carried out on day 5 for animal dosed with 6.25 mg/kg compound; 5/6; assay type: organism-based; design: dose 6.25 mg/kg; conditions: in vivo
[6] = tested on: Mus musculus; experiment: Body weight difference (BWD) of test animals administered with 25 mg/kg compound is determined on day 14 for M5076 minus 1 tumor cells; assay type: functional
Procedure, shortened: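 M5076 sarcoma: 10^6 cells inoculated ip on day 0 in B6C3F1 mice. Fresh saline suspension dosed ip every fourth day, on days 1, 5, 9 and 13. Body weight difference in g (treated minus control) taken as day 14 minus day 1. Ten mice per group.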

[7] = tested on: Mus musculus; experiment: Body weight difference (BWD) of test animals administered with 100 mg/kg compound is determined on […] tumor cells; assay type: functional
Procedure, shortened: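 MX-1 human mammary xenograft: solid tumour fragment (1 mm3, 0.5 mg) placed as a subrenal capsule implant on day 0 in NCR-nu mice. Fresh saline suspension dosed ip on days 1, 5 and 9. Body weight difference in g (treated minus control) recorded. Assay evaluated on day 11. Six mice per group.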

[8] = tested on: Mus musculus; experiment: The percent of the median survival time of test mice compared to control mice, administered with 100 mg/kg compound on day 14 for M5076 minus 1 tumor cells; assay type: functional; procedure, shortened: as §1
[9] = tested on: Mus musculus; experiment: The toxicity day was evaluated on day 5 for L1210 tumor cells of test animals dosed with 25 mg/kg of compound; 6/6; assay type: functional
Procedure, shortened: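 L1210 leukaemia, 10^5 cells, implanted ip on day 0. Freshly prepared saline suspension dosed ip daily on days 1-5. Toxicity evaluated on day 5 as survivors over animals in the initial test group.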

SMILES: CNC(=O)OCc1nc(SC)n(C)c1COC(=O)NC
- Survivors / animals tested [1]: 1
- T/C [2]: 124%
- T/C [3]: 119%
- T/C [4]: 122%
- Survivors / animals tested [5]: 5
- BWD [6]: -2 g
- BWD [7]: -2.7 g
- T/C [8]: 151%
- Survivors / animals tested [9]: 6
